Measurements as given in ChEMBL document CHEMBL1124149 (1988).
Converted amounts (≈) assume the structure as drawn.

Tests used:
Format in all cases: functional
[1] = test system: Cytomegalovirus; assay: In vitro minimum inhibitory concentration to inhibit CMV (Davis)-induced cytopathogenicity in HEL cells by 50%; settings: Human betaherpesvirus 5
[2] = test system: FM3A; assay: Antitumor activity against murine mammary carcinoma FM3A cells; settings: Mus musculus; read-out: MIC
Method in brief: (§1)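 Tumor cell proliferation assay. Murine leukemia L1210 and murine mammary carcinoma FM3A cells were grown in culture with the compound. The value is the concentration inhibiting cell proliferation by 50%.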

[3] = test system: Human alphaherpesvirus 2; assay: In vitro minimum inhibitory concentration to inhibit HSV-2 (196)-induced cytopathogenicity in PRK cells by 50%
Method in brief: (§2)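 Antiviral read-out was virus-induced cytopathogenicity in primary rabbit kidney (PRK) cell cultures. The value is the compound concentration needed to reduce cytopathogenicity by 50%.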

[4] = test system: Human alphaherpesvirus 2; assay: In vitro minimum inhibitory concentration to inhibit HSV-2 (G)-induced cytopathogenicity in PRK cells by 50%; method in brief: as §2
[5] = test system: Human alphaherpesvirus 2; assay: In vitro minimum inhibitory concentration to inhibit HSV-2 (Lyons)-induced cytopathogenicity in PRK cells by 50%; method in brief: as §2
[6] = test system: Human alphaherpesvirus 1; assay: In vitro minimum inhibitory concentration to inhibit HSV-1 (KOS)-induced cytopathogenicity in primary rabbit kidney cells by 50%; method in brief: as §2
[7] = test system: Human alphaherpesvirus 1; assay: In vitro minimum inhibitory concentration to inhibit HSV-1 (McIntyre)-induced cytopathogenicity in PRK cells by 50%; method in brief: as §2
[8] = test system: Human alphaherpesvirus 1; assay: In vitro minimum inhibitory concentration to inhibit thymidine deficient HSV-1 (B2006)-induced cytopathogenicity in PRK cells by 50%; method in brief: as §2
[9] = test system: Human alphaherpesvirus 1; assay: In vitro minimum inhibitory concentration to inhibit thymidine deficient HSV-1 (VMV 1837)- induced cytopathogenicity in PRK cells by 50%; method in brief: as §2
[10] = test system: L1210; assay: Antitumor activity against murine leukemia L1210 cells; settings: Mus musculus; read-out: MIC; method in brief: as §1
[11] = In vitro minimum inhibitory concentration to inhibit […] (incorporation of [methyl-3H]dThd) in PRK cells by 50%; settings: Oryctolagus cuniculus
[12] = test system: Suid alphaherpesvirus 1; assay: In vitro minimum inhibitory concentration to inhibit SHV-1-induced cytopathogenicity in PRK cells by 50%; method in brief: as §2
[13] = test system: Human alphaherpesvirus 3; assay: In vitro minimum inhibitory concentration to inhibit VZV (Oka)-induced cytopathogenicity in HEL cells by 50%
[14] = test system: Human alphaherpesvirus 3; assay: In vitro minimum inhibitory concentration to inhibit VZV (YS)-induced cytopathogenicity in HEL cells by 50%
[15] = test system: Human alphaherpesvirus 3; assay: In vitro minimum inhibitory concentration to inhibit thymidine deficient VZV (YSR)-induced cytopathogenicity in HEL cells by 50%
[16] = test system: Equid alphaherpesvirus 1; assay: In vitro minimum inhibitory concentration to inhibit EHV-1-induced cytopathogenicity in PRK cells by 50%; method in brief: as §2
[17] = test system: Bovine alphaherpesvirus 1; assay: In vitro minimum inhibitory concentration to inhibit BHV-1-induced cytopathogenicity in PRK cells by 50%; method in brief: as §2
[18] = test system: Cytomegalovirus; assay: In vitro minimum inhibitory concentration to inhibit CMV (AD-169)-induced cytopathogenicity in HEL cells by 50%; settings: Human betaherpesvirus 5
[19] = test system: Human alphaherpesvirus 1; assay: In vitro minimum inhibitory concentration to inhibit HSV-1 (F)-induced cytopathogenicity in primary rabbit kidney cells by 50%; method in brief: as §2

| Compound | MIC [1] [µg/mL] | IC50 [2] [µg/mL] | MIC [3] [µg/mL] | MIC [4] [µg/mL] | MIC [5] [µg/mL] | MIC [6] [µg/mL] | MIC [7] [µg/mL] | MIC [8] [µg/mL] | MIC [9] [µg/mL] | IC50 [10] [µg/mL] | MIC [11] [µg/mL] | MIC [12] [µg/mL] | MIC [13] [µg/mL] | MIC [14] [µg/mL] | MIC [15] [µg/mL] | MIC [16] [µg/mL] | MIC [17] [µg/mL] | MIC [18] [µg/mL] | MIC [19] [µg/mL] |
| --- | --- | --- | --- | --- | --- | --- | --- | --- | --- | --- | --- | --- | --- | --- | --- | --- | --- | --- | --- |
| Cn1c(N)nc2c(ncn2COCCO)c1=O | > 100 | > 100 | 2 (≈ 8.36 µM) | 1 (≈ 4.18 µM) | 2 (≈ 8.36 µM) | 1 (≈ 4.18 µM) | 2 (≈ 8.36 µM) | 300 (≈ 1250 µM) | 300 (≈ 1250 µM) | > 100 | > 400 | 70 (≈ 293 µM) | 20 (≈ 83.6 µM) | 20 (≈ 83.6 µM) | > 100 | 10 (≈ 41.8 µM) | > 400 | > 100 | 2 (≈ 8.36 µM) |
| Cc1cn2c([O-])c3c(nc2n1)[n+](COCCO)cn3C | > 100 | > 100 | 70 (≈ 252 µM) | 70 (≈ 252 µM) | 70 (≈ 252 µM) | 70 (≈ 252 µM) | 70 (≈ 252 µM) | > 400 | > 400 | > 100 | > 400 | > 400 | > 100 | > 100 | > 100 | > 400 | > 400 | > 100 | 70 (≈ 252 µM) |
| Cc1cn2c(O)c3ncn(COCCO)c3nc2n1 | > 100 | > 100 | 0.7 (≈ 2.66 µM) | 0.7 (≈ 2.66 µM) | 2 (≈ 7.6 µM) | 2 (≈ 7.6 µM) | 2 (≈ 7.6 µM) | 400 (≈ 1520 µM) | 400 (≈ 1520 µM) | > 100 | 257 (≈ 976 µM) | > 400 | 20 (≈ 76 µM) | 20 (≈ 76 µM) | > 100 | 20 (≈ 76 µM) | > 400 | > 100 | 2 (≈ 7.6 µM) |
